The M2OR odorant receptor database

What was measured:
Details in all cases: stereoisomer not certain
[1] = molecular target: T1, UniProt L7MU75
T1 sequence (whole entry): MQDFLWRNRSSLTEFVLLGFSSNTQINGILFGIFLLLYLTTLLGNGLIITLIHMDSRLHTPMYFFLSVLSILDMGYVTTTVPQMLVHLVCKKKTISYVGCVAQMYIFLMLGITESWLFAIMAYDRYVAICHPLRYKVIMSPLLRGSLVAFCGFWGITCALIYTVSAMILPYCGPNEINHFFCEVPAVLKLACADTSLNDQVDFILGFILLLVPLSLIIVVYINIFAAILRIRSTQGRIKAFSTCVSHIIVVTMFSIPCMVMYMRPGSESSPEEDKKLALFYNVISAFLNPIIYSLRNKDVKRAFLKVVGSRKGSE
Summary of the method: (§1)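 Transient luciferase assays in mammalian cell lines were common, though methods varied by source. The values come from published papers and their supplementary material, with extra details from the original authors when needed. Responsive refers to a measured signal the original authors judged statistically different from baseline, and non-responsive (inactive) to the remainder.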

[2] = molecular target: T2, UniProt L7N210
T2 sequence (whole entry): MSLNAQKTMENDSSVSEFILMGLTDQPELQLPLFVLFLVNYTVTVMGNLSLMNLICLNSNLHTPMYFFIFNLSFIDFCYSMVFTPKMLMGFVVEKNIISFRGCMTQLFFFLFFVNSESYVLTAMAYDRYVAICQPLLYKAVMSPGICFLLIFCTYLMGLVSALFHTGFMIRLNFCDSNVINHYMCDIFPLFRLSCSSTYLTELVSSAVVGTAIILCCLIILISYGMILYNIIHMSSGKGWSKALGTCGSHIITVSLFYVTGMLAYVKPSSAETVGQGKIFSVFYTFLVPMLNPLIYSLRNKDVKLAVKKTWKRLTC
Summary of the method: as §1

[3] = molecular target: T3, UniProt Q3KPB0
T3 sequence (whole entry): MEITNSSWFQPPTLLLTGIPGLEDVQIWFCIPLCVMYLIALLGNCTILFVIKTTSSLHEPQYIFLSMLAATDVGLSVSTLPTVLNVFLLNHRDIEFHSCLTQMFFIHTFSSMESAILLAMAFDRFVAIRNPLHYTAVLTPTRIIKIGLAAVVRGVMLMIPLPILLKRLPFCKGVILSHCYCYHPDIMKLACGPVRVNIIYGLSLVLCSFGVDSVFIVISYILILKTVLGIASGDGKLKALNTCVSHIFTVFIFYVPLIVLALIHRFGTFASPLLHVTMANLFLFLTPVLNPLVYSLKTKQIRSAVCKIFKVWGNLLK
Summary of the method: as §1

[4] = molecular target: T4, UniProt Q3U0P3
T4 sequence (whole entry): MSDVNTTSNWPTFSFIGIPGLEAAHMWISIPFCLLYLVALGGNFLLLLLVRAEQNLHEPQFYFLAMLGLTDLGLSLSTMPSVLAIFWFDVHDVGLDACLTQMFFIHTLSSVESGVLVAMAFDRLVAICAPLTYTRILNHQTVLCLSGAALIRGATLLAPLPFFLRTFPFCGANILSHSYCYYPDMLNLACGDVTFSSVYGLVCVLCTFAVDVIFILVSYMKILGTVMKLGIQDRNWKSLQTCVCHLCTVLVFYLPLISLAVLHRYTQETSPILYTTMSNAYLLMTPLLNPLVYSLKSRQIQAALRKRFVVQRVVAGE
Summary of the method: as §1

[5] = molecular target: T5, UniProt Q7TQU8
T5 sequence (whole entry): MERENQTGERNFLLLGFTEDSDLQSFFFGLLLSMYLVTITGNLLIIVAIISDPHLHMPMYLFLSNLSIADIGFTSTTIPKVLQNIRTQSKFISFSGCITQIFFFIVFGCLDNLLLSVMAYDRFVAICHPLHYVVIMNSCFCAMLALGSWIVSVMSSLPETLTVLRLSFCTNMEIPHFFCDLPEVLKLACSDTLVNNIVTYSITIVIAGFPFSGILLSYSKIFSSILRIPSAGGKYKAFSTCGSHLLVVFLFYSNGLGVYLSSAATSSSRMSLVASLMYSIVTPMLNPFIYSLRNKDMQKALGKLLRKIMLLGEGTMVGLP
Summary of the method: as §1

[6] = molecular target: T6, UniProt Q7TQV4
T6 sequence (whole entry): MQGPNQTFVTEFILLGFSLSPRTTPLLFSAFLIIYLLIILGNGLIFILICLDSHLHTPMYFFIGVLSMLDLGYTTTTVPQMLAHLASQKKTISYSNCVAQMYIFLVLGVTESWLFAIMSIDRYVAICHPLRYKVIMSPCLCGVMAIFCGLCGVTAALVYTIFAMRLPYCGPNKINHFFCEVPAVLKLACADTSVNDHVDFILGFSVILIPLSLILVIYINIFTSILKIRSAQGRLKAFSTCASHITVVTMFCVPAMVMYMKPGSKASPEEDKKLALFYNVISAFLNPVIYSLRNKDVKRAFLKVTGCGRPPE
Summary of the method: as §1

[7] = molecular target: T7, UniProt Q7TR71
T7 sequence (whole entry): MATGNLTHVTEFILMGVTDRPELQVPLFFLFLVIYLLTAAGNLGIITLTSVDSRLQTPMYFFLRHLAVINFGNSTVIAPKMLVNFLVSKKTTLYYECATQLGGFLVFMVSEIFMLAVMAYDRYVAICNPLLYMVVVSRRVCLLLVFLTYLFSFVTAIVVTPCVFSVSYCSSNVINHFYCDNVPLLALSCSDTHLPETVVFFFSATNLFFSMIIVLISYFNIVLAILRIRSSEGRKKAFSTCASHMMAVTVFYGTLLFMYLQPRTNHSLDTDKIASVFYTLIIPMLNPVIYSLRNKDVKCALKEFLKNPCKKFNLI
Summary of the method: as §1

[8] = molecular target: T8, UniProt Q7TR79
T8 sequence (whole entry): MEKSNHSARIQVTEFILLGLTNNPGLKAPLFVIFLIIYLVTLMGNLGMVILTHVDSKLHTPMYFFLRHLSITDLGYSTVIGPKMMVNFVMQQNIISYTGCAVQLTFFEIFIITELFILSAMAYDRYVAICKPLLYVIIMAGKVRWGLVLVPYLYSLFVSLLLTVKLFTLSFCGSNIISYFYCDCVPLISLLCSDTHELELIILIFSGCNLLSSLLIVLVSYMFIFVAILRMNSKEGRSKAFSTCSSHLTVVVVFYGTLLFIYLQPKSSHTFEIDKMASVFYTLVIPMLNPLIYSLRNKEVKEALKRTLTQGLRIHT
Summary of the method: as §1

[9] = molecular target: T9, UniProt Q7TRA3
T9 sequence (whole entry): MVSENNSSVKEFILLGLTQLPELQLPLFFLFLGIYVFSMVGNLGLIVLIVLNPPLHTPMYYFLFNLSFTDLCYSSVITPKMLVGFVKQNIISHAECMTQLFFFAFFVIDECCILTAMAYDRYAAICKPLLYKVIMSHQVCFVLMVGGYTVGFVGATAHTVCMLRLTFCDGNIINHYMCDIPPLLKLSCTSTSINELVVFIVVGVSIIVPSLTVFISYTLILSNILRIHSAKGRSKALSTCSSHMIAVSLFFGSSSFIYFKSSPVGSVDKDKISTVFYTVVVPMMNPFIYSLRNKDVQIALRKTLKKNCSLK
Summary of the method: as §1

[10] = molecular target: T10, UniProt Q7TRE4
T10 sequence (whole entry): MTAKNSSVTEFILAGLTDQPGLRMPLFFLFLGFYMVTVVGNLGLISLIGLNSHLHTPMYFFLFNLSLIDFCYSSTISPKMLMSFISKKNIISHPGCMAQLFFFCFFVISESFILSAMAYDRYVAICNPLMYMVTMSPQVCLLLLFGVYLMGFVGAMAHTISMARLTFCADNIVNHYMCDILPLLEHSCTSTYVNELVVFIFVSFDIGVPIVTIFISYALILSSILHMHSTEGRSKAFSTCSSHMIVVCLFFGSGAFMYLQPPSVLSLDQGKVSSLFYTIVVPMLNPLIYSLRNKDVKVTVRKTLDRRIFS
Summary of the method: as §1

[11] = molecular target: T11, UniProt Q7TRM0
T11 sequence (whole entry): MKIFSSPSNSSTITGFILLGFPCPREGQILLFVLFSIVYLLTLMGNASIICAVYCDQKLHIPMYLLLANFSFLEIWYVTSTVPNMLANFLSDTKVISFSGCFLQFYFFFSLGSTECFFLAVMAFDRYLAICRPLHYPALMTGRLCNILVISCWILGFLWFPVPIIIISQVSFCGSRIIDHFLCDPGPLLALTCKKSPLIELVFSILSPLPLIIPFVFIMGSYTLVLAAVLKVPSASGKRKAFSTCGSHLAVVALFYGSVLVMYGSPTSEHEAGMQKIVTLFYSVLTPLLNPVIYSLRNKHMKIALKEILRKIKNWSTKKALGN
Summary of the method: as §1

[12] = molecular target: T12, UniProt Q7TRN9
T12 sequence (whole entry): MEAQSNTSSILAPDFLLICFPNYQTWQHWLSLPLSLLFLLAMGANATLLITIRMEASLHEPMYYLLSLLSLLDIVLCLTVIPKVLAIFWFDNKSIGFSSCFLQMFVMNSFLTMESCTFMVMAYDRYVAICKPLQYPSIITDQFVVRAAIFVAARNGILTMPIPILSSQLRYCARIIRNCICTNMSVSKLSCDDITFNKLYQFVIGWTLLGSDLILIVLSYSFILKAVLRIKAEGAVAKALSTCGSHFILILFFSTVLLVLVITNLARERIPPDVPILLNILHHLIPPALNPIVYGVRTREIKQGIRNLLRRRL
Summary of the method: as §1
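Also: active if original authors judged signal statistically different from baseline.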

Row | SMILES | odorant receptor agonist call [1] | odorant receptor agonist call [2] | odorant receptor agonist call [3] | odorant receptor agonist call [4] | odorant receptor agonist call [5] | odorant receptor agonist call [6] | odorant receptor agonist call [7] | odorant receptor agonist call [8] | odorant receptor agonist call [9] | odorant receptor agonist call [10] | odorant receptor agonist call [11] | odorant receptor agonist call [12]
1 | CC(C)=CCCC(C)=CCO | inactive | inactive | inactive | inactive | inactive | inactive | inactive | inactive | inactive | inactive |  | 
2 | CCCCCC(C)(C)O | inactive |  |  |  |  |  |  |  |  |  |  | 
3 | CCCCCCCCO | inactive | inactive | inactive | inactive | inactive | inactive | inactive | inactive | inactive | inactive | inactive | active
4 | CCCCCC(=O)CC | inactive | inactive | inactive | inactive | inactive | inactive | inactive | inactive | inactive | inactive |  | 
5 | CCCCC(=O)O | inactive | inactive | inactive | inactive | inactive | inactive | inactive | inactive | inactive | inactive | inactive | inactive
6 | c1ccccc1 | inactive | inactive | inactive | inactive | inactive | inactive | inactive | inactive | inactive | inactive |  | 
